Compounds with a hit are over-represented: about 5.9% of the library has one in this group of screens.
Pf Dd2 inh: blocks growth of Plasmodium falciparum Dd2 parasites | P. falciparum Dd2 growth, SYBR Green, 72 h; stronger effect = lower value | activity change, % at 10 µM | 94,000 tested, 2.3% active | AID 1159554; in the data active means activity change below about -80%; inconclusive means no clear call, values can overlap the other calls
T cruzi growth-1: T. cruzi proliferation inhibition; 77,000 tested, 5.9% active; inhibition, % at 8.34 µM; AID 624255; T. cruzi beta-gal in NIH3T3, GalScreen luminescence, 90 h;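 active means mean inhibition above about 93%, with at least 55% of replicates each passing it, limit read from the data, passing the limit was not always enough; inconclusive means only one of those two conditions holds; inactive means neither condition holds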
KDM4C inh: inhibitors of human demethylase GASC-1 KDM4C; Q9H3R0; GST-KDM4C 2-372, H3K9me3 peptide, LANCE TR-FRET; inhibition, % at 12.5 µM; 96,000 tested, 0.15% active; AID 720574;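 active means mean replicate inhibition above about 25%, with at least 55% of replicates also reaching it, limit read from the data, passing the limit was not always enough; inconclusive means only one of those two conditions met; inactive means neither condition met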
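System: N-terminal GST-fused human GASC-1 (KDM4C) fragment, residues 2-372; amount: enzyme final amount 10 nM; incubation: reaction 30 min RT, detection step 1 h RT; medium: HEPES buffer, pH 7.5, plus ascorbate; technique: LANCE TR-FRET, Eu antibody, ULight-streptavidin, EDTA, ex 340 nm, em 618/671 nm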
IDH1 R132H inh: IDH1 R132H (human) inhibition. inhibition, % at 10 µM. 70,000 tested, 0.18% active. IDH1 R132H reductase, diaphorase/resazurin fluorescence, 60 min; in the data active means inhibition above about 34%; inconclusive means no clear call, values can overlap the other calls; inactive means below about 11%;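 further: 0% = DMSO and 100% = no enzyme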
Target sequence (O75874 whole entry R132H): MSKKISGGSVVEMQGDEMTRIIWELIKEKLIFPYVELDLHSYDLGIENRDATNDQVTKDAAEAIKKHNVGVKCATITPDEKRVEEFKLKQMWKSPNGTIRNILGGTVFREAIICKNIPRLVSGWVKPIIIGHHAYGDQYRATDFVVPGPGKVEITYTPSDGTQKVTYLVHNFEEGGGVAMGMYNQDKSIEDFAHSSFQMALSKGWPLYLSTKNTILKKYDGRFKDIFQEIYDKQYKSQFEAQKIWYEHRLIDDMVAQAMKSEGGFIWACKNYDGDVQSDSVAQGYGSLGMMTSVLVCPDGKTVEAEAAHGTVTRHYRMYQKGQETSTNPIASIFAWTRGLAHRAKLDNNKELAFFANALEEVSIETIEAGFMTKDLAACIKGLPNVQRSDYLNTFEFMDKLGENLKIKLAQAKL
T cruzi growth-2: blocks T. cruzi growth in NIH3T3 host cells | shares compounds with T cruzi growth-1 | T. cruzi beta-gal in NIH3T3, GalScreen luminescence, 90 h | inhibition, % at 8.35 µM | 5,600 tested, 72% active;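 active means mean replicate inhibition above about 95% and at least 55% of replicates individually reaching it, limit read from the data; inconclusive means only one of the two criteria is met; inactive means neither criterion is met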
T cruzi growth-3: blocks T. cruzi growth in NIH3T3 host cells. shares compounds with T cruzi growth-1. T. cruzi beta-gal in NIH3T3, GalScreen luminescence, 90 h. inhibition, % at 2.09 µM. 5,600 tested, 21% active. AID 651740;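 active means mean inhibition above about 95%, with at least 55% of replicates also reaching it, limit read from the data; inconclusive means meets just one of the two conditions; inactive means meets neither condition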;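 further: plate controls were neutral control median for no effect and positive control median for full effect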
NIH3T3 tox: kills mouse NIH/3T3 fibroblasts; cytotoxicity (signal decrease), % at 8.35 µM; AID 651742; 5,600 tested, 14% active; NIH/3T3 viability, CellTiter-Glo ATP luminescence, 90 h; shares compounds with T cruzi growth-1;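 active means mean signal decrease across replicates above about 35% based on untreated-well scatter, with enough replicates individually passing, limit read from the data; inconclusive means no rule stated though some were filed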;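 further: 0% = median of neutral control wells and 100% = median of positive control wells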
3T3 cytotox 2: cytotoxicity in mouse NIH/3T3 fibroblasts. shares compounds with T cruzi growth-1. NIH/3T3 viability, CellTiter-Glo ATP luminescence, 90 h. inhibition, % at 24.9 µM. 5,600 tested, 56% active;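 active means mean loss of cell viability signal at or above a set limit, and enough replicates individually reaching it; inconclusive means meets only the mean limit or only the replicate share; inactive means meets neither condition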;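 further: 0% = median of neutral control wells and 100% = median of positive control wells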
An asterisk follows results filed as active; ? = inconclusive; / = no result given; ! = a repeat was not active.

SMILES	Pf Dd2 inh	T cruzi growth-1	KDM4C inh	IDH1 R132H inh	T cruzi growth-2	T cruzi growth-3	NIH3T3 tox	3T3 cytotox 2
C[C@@H]1CN([C@@H](C)CO)S(=O)(=O)c2ccc(Br)cc2O[C@H]1CN(C)S(=O)(=O)c1cccc(F)c1	-1	107*	-2	/	111*	30	28	68*
Cc1ccccc1-c1ccc2c(c1)O[C@H](CN(C)C(=O)C1CC1)[C@H](C)CN([C@@H](C)CO)S2(=O)=O	1	/	-1	0	/	/	/	/
COc1cccc(S(=O)(=O)N(C)C[C@@H]2Oc3cc(C4=CCCC4)ccc3S(=O)(=O)N([C@H](C)CO)C[C@@H]2C)c1	-68	107*	0	0	104*	81	27	27*
Cc1ccccc1S(=O)(=O)N1CC[C@@H]2[C@H](CO)N(C)c3ccc(Br)cc3[C@@H]21	-5	131*	0	/	107*	37	11	72*
Cc1ccc(S(=O)(=O)N(C)CC(=O)Nc2cc([N+](=O)[O-])ccc2C)cc1	/	/	/	0	/	/	/	/
CCC(=O)Nc1ccc2c(c1)C(=O)N(C)C[C@@H](OC)[C@@H](C)CN(C(=O)COC)[C@H](C)CO2	25	/	2	0	/	/	/	/
Clc1cccc(C=NC=Nc2cccc(Cl)c2)c1	/	/	/	-1	/	/	/	/
CN(C)C(=O)[C@@H]1[C@@H](CO)[C@@H]2Cn3c(ccc(-c4cccc(F)c4)c3=O)[C@H]1N2Cc1ccccc1	/	103*	1	/	13	15	-12	7
O=C(Nc1ccc(F)cc1)N1CCCCN2[C@H](CO)[C@@H](c3ccc(C#Cc4ccccc4)cc3)[C@@H]2C1	-30	73	-3	/	/	/	/	/
C[C@H]1CN([C@@H](C)CO)S(=O)(=O)c2ccc(-c3cccc(F)c3)cc2O[C@@H]1CN(C)S(=O)(=O)c1ccccc1	-39	120*	-2	0	96*	86	37*	41*
O=C(Nc1cc(F)ccc1F)N1CCCCN2[C@H](C1)[C@H](c1ccc(-c3cncnc3)cc1)[C@@H]2CO	23	103*	0	/	6	9	-22	4
COc1ccc(NC(=O)Nc2ccc3c(c2)C(=O)N([C@H](C)CO)C[C@@H](C)[C@@H](CN(C)Cc2ccc4c(c2)OCO4)OCCCC[C@@H](C)O3)cc1	-78	124*	-1	0	100*	82	17	37*
CC(C)CC#Cc1ccc2c(c1)O[C@@H](CN(C)C(=O)C1CCCCC1)[C@H](C)CN([C@H](C)CO)S2(=O)=O	-66	114*	4	-9	100*	112*	-2	104*
CC(=O)N1CCCCN2[C@H](C1)[C@@H](c1ccc(-c3ccc(C)cc3)cc1)[C@@H]2CO	17	111*	-1	/	38	-70	8	0
C[C@@H]1CN([C@@H](C)CO)S(=O)(=O)c2ccc(C3=CCCC3)cc2O[C@@H]1CN(C)C(=O)c1ccccc1	-33	100*	-2	0	114*	86	13	18
O=C(C1CCCC1)N1CCCCN2[C@@H](CO)[C@@H](c3ccc(C#CC4CC4)cc3)[C@@H]2C1	-39	93	/	/	/	/	/	/
C[C@@H]1CN([C@@H](C)CO)C(=O)c2cc(NS(C)(=O)=O)ccc2O[C@@H]1CN(C)S(=O)(=O)c1ccc(F)cc1	-5	-141	1	1	/	/	/	/
O=C(Nc1ccccc1F)N1CCCCN2[C@H](C1)[C@H](c1ccc(C3=CCCC3)cc1)[C@@H]2CO	7	37	0	/	/	/	/	/
COc1ccccc1CNC(=O)C[C@H]1CC[C@H]2[C@@H](COC[C@@H](O)CN2Cc2ccccc2)O1	12	/	0	/	/	/	/	/
N#C[C@H]1[C@H](c2ccc(C#CC3CC3)cc2)[C@H](CO)N1S(=O)(=O)c1ccccc1	-70	101*	0	/	103*	109*	-1	34*
COc1ccc(NC(=O)Nc2cccc3c2O[C@H](CN(C)Cc2ccc(-c4ccccc4)cc2)[C@H](C)CN([C@@H](C)CO)C3=O)cc1	-42	90	-3	/	/	/	/	/
C[C@H](CO)N1C[C@H](C)[C@@H](CN(C)Cc2ccc(Oc3ccccc3)cc2)Oc2c(NC(=O)C3CCCCC3)cccc2C1=O	-35	?	-3	/	104*	89	-28	104*
Cc1ccc(S(=O)(=O)N(C)C[C@H]2OCCCC[C@H](C)Oc3ccc(NS(=O)(=O)c4ccccc4)cc3C(=O)N([C@H](C)CO)C[C@@H]2C)cc1	-56	99	-1	2	/	/	/	/
C[C@H](CO)N1C[C@H](C)[C@H](CN(C)C(=O)c2ccncc2)Oc2cc(C#CC3CC3)ccc2S1(=O)=O	-48	103*	1	6	92	74	0	28*
COc1ccc(S(=O)(=O)N(C)C[C@H]2OCCCC[C@H](C)Oc3ccc(NC(=O)Nc4ccccc4)cc3C(=O)N([C@H](C)CO)C[C@H]2C)cc1	?	-12	4	/	/	/	/	/
SMILES	Pf Dd2 inh	T cruzi growth-1	KDM4C inh	IDH1 R132H inh	T cruzi growth-2	T cruzi growth-3	NIH3T3 tox	3T3 cytotox 2
Cc1cc(Cl)ccc1OCC(O)CN1CCC(CN2C(=O)c3cccc4cccc(c34)C2=O)CC1 (centres undefined)	/	/	/	0	/	/	/	/
CCS(=O)(=O)NC[C@H]1[C@@H](c2ccccc2)[C@@H](CO)N1CC1CCCCC1	3	/	1	/	/	/	/	/
COc1ccc(CN(C)C[C@H]2OCCCC[C@H](C)Oc3ccc(NS(=O)(=O)c4ccc(Cl)cc4)cc3C(=O)N([C@H](C)CO)C[C@H]2C)cc1	?	94	0	0	/	/	/	/
COc1ccc(NC(=O)N2CCCCN3[C@H](CO)[C@@H](c4ccc(C#Cc5ccccn5)cc4)[C@@H]3C2)cc1	-19	?	-2	/	111*	92	-3	14
CC(C)C#Cc1ccc2c(c1)O[C@H](CN(C)C(=O)C1CCCCC1)[C@H](C)CN([C@H](C)CO)S2(=O)=O	-16	100*	-4	/	108*	88	13	105*
COC(=O)C[C@H]1C[C@H]2c3cc(N)ccc3O[C@H]2[C@H](CO)O1	-10	18	/	-1	/	/	/	/
C[C@H](CO)N1C[C@H](C)[C@@H](CN(C)Cc2ccc(C(F)(F)F)cc2)OCCCC[C@H](C)Oc2ccc(NS(=O)(=O)c3ccc(F)cc3)cc2C1=O	-43	41	-1	-13	/	/	/	/
C[C@H]1CCCCO[C@@H](CN(C)C(=O)Nc2ccc(C(F)(F)F)cc2)[C@@H](C)CN([C@@H](C)CO)C(=O)c2cc(NC(=O)C3CCCCC3)ccc2O1	-83*	97*	0	/	104*	105*	7	2
